# Data: paper PMC9366947 (ACS Omega, 2022)
# Marks after values point to notes of the source that are not given here.
# Legend:
# Partition coefficient = assay type: physicochemical; settings: n-octanol/water, shake flask
# In short: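 Miniaturised shake flask. Octanol stock (1000 μg/mL) mixed with presaturated n-octanol and presaturated water, shaken overnight at 500 rpm, then centrifuged 20 min at 16 000 RCF. Both layers read by UV absorbance at 300 nm against calibration curves; run in triplicate.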
# [1] = Oral dose pharmacokinetics; assay type: in vivo, Sprague–Dawley rats; settings: rat; for AUC(0-t) / Kp / Kp at 24 h / Cmax: male, Sprague-Dawley, po, 2 mg/kg; for Kp / Kp at 24 h: brain/plasma; for Cmax (brain): oral 2 mg/kg, Table 1
# In short: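 Adult male Sprague–Dawley rats, cassette dosing by oral gavage at 2.0 mg/kg (0.4 mg/mL in 0.25% methyl cellulose/water), n=3 per time point (15 min, 40 min, 2 h, 6 h, 24 h). Under ketamine/xylazine i.p., blood taken by cardiac puncture and brains collected. Brain homogenised in methanol; plasma and brain extracts cleaned up by solid-phase extraction and quantified by UPLC–MS/MS. Values are means.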
# [2] = test system: pentylenetetrazol-induced clonic and tonic convulsions in mice; assay: PTZ seizures after oral dosing in mice; assay type: in vivo, C57BL/6N mice; settings: for peak time of efficacy / effect on latency to produce convulsions: 10 mg/kg oral, 70 mg/kg PTZ; for effect on latency to produce convulsions: 2 to 8 h after dosing; for lethality/number tested, 2 h: 2 h pretreatment; for lethality/number tested, 2 h / lethality/number tested, 4 h / lethality/number tested, 8 h: 60 min observation
# In short: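 Male C57BL/6N mice dosed orally (1% carboxymethylcellulose, 10 mL/kg). After the pretreatment interval, PTZ 70 mg/kg s.c. in 0.9% NaCl. Lethality and latency to death recorded over 60 min. Deaths compared with the vehicle + PTZ group by Fisher's exact test; n=6–7 per group.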
# [3] = Thermodynamic equilibrium solubility in water and other solvents; assay type: physicochemical; settings: spectroscopic method
# Kinetic = assay type: physicochemical; settings: water, 37 °C
# [4] = oral, 4 h pretreatment, PTZ 70 mg/kg
# [5] = oral, 8 h pretreatment, PTZ 70 mg/kg
Compound,log P (Partition coefficient),AUC(0-t) ([1]; brain) [µM·h],Kp [1],Kp at 24 h [1],AUC(0-t) ([1]; plasma) [µM·h],Cmax ([1]; plasma) [nM],Cmax (brain) [1] [nM],peak time of efficacy [2],effect on latency to produce convulsions [2],"lethality/number tested, 2 h ([2]; oral, PTZ 70 mg/kg)","lethality/number tested, 4 h [2, 4]","lethality/number tested, 8 h [2, 5]","improvement in water solubility, salt form vs free base [3]",persistence in solution state (supersaturation) vs free base (Kinetic),"latency to death, 4 h [2, 4] [s]","latency to death, 8 h [2, 5] [s]"
"C#Cc1ccc2c(c1)C(c1ccccn1)=NCc1c(-c3cnco3)ncn1-2 [KRM-II-81, 5-(8-Ethynyl-6-(pyridin-2-yl)-4H-benzo[f]imidazo[1,5-a][1,4]diazepin-3-yl)oxazole]",1.763 ± 0.12,2.69,0.32,0.77,3.59,1830,594.2,about 2 h,approximately a doubling of the latency to produce convulsions,0/6 ^a,0/6 ^a,0/6 ^a,–,–,–,–
"C#Cc1ccc2c(c1)C(c1ccccn1)=NCc1c(-c3cnco3)ncn1-2.Cl [KRM-II-81·HCl, 2-(8-Ethynyl-3-(oxazol-5-yl)-4H-benzo[f]imidazo[1,5-a][1,4]diazepin-6-yl)pyridin-1-ium Chloride]",0.53 ± 0.06,2.66,0.52,1,2.66,1320,689.1,about 2 h,approximately a doubling of the latency to produce convulsions,0/6 ^a,1/6,1/6,Approximately 13 fold,remain in the solution state for a longer period of time,15.68,43.00
